Where no end group is shown, it is not given here. [ ]: non-standard residue; d: D form. Arg(Me2a) = CN(C)C(=N)NCCC[C@H](N)C(=O)O; Arg(Me2s) = CN=C(NC)NCCC[C@H](N)C(=O)O; pS = N[C@@H](COP(=O)(O)O)C(=O)O

The target of test [1] is T1, hNatD (Homo sapiens, UniProt Q86UY6). The test is described as follows: Continuous fluorescence-based acetylation assay. The settings on record: for fold reduction in kcat/Km compared to H4-5 / fold decrease in kcat compared to H4-5: normalized to wild-type H4-5. The format is biochemical. In short, it runs like this:
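hNatD activity monitored continuously by fluorescence at 25 °C. All components except peptide were preincubated for 10 min, then the reaction was started with varying peptide concentrations. For AcCoA characterization, the peptide substrate was fixed at 50 μM. Readings were taken at 400–415 nm and 460–485 nm. Signal was converted to CoA via a standard curve, and initial velocities were fit to Michaelis-Menten or substrate-inhibition models. Run at least in duplicate.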

Test [2] has as its target T1, hNatD. The test is described as follows: MALDI-MS acetylation assay. Format: biochemical. The settings on record: relative to wild-type H4-5. In short, it runs like this:
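Human NatD 50 nM with 50 µM AcCoA in 25 mM HEPES, 150 mM NaCl, pH 7.5, 25 °C. Reaction started by adding peptide in 2-fold dilutions. Cysteine peptides were pre-reduced with DTT and diluted in buffer containing 10 mM DTT. Timed aliquots were quenched 1:1 in 0.1% TFA and spotted with CHCA for MALDI-MS of acetylated product. Initial slopes were fitted to Michaelis-Menten or substrate-inhibition models, in duplicate.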

“H4R3me2s: H4 pentapeptide with Arg3 symmetric dimethylation (SG[Arg(Me2s)]GK-NH2)”: in the test with hNatD [1] (fluorescence assay), the “fold reduction in kcat/Km compared to H4-5” value (“fold reduction … to H4-5” below) is on record as 17 fold.
“S1L: oncohistone H4/H2A pentapeptide with S1L mutation (LGRGK-NH2)”: the “fold decrease in kcat compared to H4-5” value with hNatD [1] (fluorescence assay) came out at 5 fold.
SGRGA: the “fold difference in kcat and kcat/Km compared to H4-5” value on hNatD [1] (SMARCD2-derived pentapeptide vs H4-5 (also H2A-5)) was “less than 2 fold”.
Regarding “H4R3me1: H4 pentapeptide with Arg3 monomethylation (SG[Rme1]GK-NH2; UniProt P62805 2-6, looked up, fragment)”, the “fold reduction … to H4-5” value with hNatD [1] (fluorescence assay) was found to be 3.6 fold.
Take SGCGK [R3C]: the “fold reduction … to H4-5” value on hNatD [2] worked out at 17 fold.
In the case of “R3Q: oncohistone H4/H2A pentapeptide with R3Q mutation (SGQGK-NH2)”, in the test with hNatD [1] (fluorescence assay), the “fold decrease in kcat compared to H4-5” value amounted to 3 fold and the “fold reduction … to H4-5” value was determined as 200 fold.
Consider “G4D: oncohistone H4/H2A pentapeptide with G4D mutation (SGRDK-NH2)”, for which, in the test with hNatD [1] (fluorescence assay), the “fold decrease in kcat compared to H4-5” value was “less than 2 fold”.
Take “H4K5ac: H4 pentapeptide with Lys5 acetylation (SGRGK(Ac)-NH2)”: the “kinetic parameters relative to unmodified H4-5 (in words)” value with hNatD [1] (fluorescence assay, compared to H4-5) is “comparable kinetic parameters”.
With “G4S: oncohistone H4/H2A pentapeptide with G4S mutation (SGRSK-NH2)”, in the test with hNatD [1] (fluorescence assay), the “fold decrease in kcat compared to H4-5” value is 7 fold and the “fold reduction … to H4-5” value is given as 17 fold.
With “S1F: oncohistone H4/H2A pentapeptide with S1F mutation (FGRGK-NH2)”, the “fold reduction … to H4-5” value with hNatD [2] is “over 1,000 fold”.
“H4R3me2a: H4 pentapeptide with Arg3 asymmetric dimethylation (SG[Arg(Me2a)]GK-NH2; UniProt P62805 2-6, looked up, fragment)”: the “fold reduction … to H4-5” value with hNatD [1] (fluorescence assay) is listed as 8 fold.
On to CGRGK [S1C], for which the “fold reduction … to H4-5” value at hNatD [2] is given as ~ 100 fold.
On to “H4pS1: H4 pentapeptide with Ser1 phosphorylation ([pS]GRGK-NH2)”, for which, in the test with hNatD [1] (fluorescence assay), the “fold decrease in kcat compared to H4-5” value is recorded as 2.3 fold and the “fold reduction … to H4-5” value is given as “over 100 fold”.
In the case of “G4V: oncohistone H4/H2A pentapeptide with G4V mutation (SGRVK-NH2)”, the “fold higher kcat/Km for G4V than G4D” value in the test with hNatD [1] (G4V relative to G4D) is given as 7 fold. Further, the “fold decrease in kcat compared to H4-5” value with hNatD [1] (fluorescence assay) is “less than 2 fold”.
With “G2E: oncohistone H4/H2A pentapeptide with G2E mutation (SERGK-NH2)”, the “fold decrease in kcat compared to H4-5” value in the test with hNatD [1] (fluorescence assay) amounted to 3 fold.
Regarding “R3H: oncohistone H4/H2A pentapeptide with R3H mutation (SGHGK-NH2)”, in the test with hNatD [1] (fluorescence assay), the “fold decrease in kcat compared to H4-5” value was 1.5 fold and the “fold reduction … to H4-5” value was found to be 6.5 fold.
Turning to “H2A-12: C-terminal truncated H2A synthetic peptide, 12 residues (SGRGKQGGKARA-NH2; UniProt P0C0S8 2-13, looked up, fragment)”, the “fold reduction in kcat/Km compared to corresponding H4 peptides” value with hNatD [1] (H2A peptide vs H4 peptide of the same length) is “about 4 fold”.

Source of the values: PMC9294072 (ACS chemical biology, 2022).
